Values joined by “and” are separate entries in the source; they are usually repeats but may differ in a detail not shown here. Equal entries are not always repeated.

One data set deals with A375 cells. Put plainly: MTT cell viability assay. The format is cell-based, human. To be noted: 48 h. The gist of the method: (§1)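 A375 cells were kept in high-glucose DMEM with 10% heat-inactivated FBS, 2 mM L-glutamine and pen/strep. Cells were seeded at 0.5×10^5/well and exposed to 10 µM test compound for 48 h at 37 °C, 5% CO₂, then given MTT. Viability = 100(x−y)/(z−y), where x, y and z are absorbance of treated, resting and untreated cells. Mean ± SD, ≥3 experiments in triplicate.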

The target of the next data set is IDO1 (Homo sapiens, UniProt P14902). As to the kind of experiment: Cellular IDO1 inhibition. The format is cell-based. As to conditions: A375 cell line, IFN-γ, 48 h; for IDO cellular assay inhibition [%] @ 10 μM±SD: L-Kyn by HPLC. An outline of the steps:
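A375 cells (0.5×10^5/well) were grown overnight, then given test compound (serial dilutions 0.01–30 µM, or single 10 µM) with human IFN-γ (500 U/mL final) and 0.1% DMSO for 48 h. Medium was deproteinized with 20% CCl₃COOH. L-Kyn was quantified by C18 HPLC at 330 nm against a calibration curve; % inhibition was taken versus basal levels. IC50s came from concentration-response curves, ≥3 experiments in triplicate.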

A further data set has as its target holo-IDO1 (Homo sapiens, UniProt P14902). As to the kind of experiment: Heme detection. The format is binding. To be noted: 1 μM holo-IDO1, 120 min, 37 °C; VS9 different concentrations, epacadostat 20 μM. The gist of the method:
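1 µM holo-IDO1 in 100 mM potassium phosphate (pH 7.2) with 1 mM CHAPS was incubated with varying test-compound concentrations, or 20 µM reference inhibitor, for 120 min at 37 °C. Samples were diluted 100-fold, and free heme was measured with a hemin detection kit at 570 nm. Values are relative to untreated, mean of n=3 ± SD.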

A short description of another data set: MTT cell viability assay. The data set is classed as cell-based, human. To be noted: human, A375 cells, Cell viability [%] @ 10 μM±SD. The gist of the method: as §1
Data set [1] has as its target recombinant form of human IDO1 (rhIDO1) (Homo sapiens, UniProt P14902). Put plainly: rhIDO1 enzymatic assay. The format is biochemical. To be noted: read-out: rhIDO1 inhibition. An outline of the steps:
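Recombinant human IDO1 inhibitor-screening kit: 10 µM test compound in complete reaction buffer, 45 min at 37 °C. Stopped with 30% (w/v) CCl₃COOH, heated 50 °C for 15 min and centrifuged. Supernatant was mixed 1:1 with 2% p-dimethylaminobenzaldehyde in acetic acid, and kynurenine pigment read at 490 nm. The kit's positive inhibition control was included. Mean ± SEM, three experiments in triplicate.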

In another data set the target is TDO (P1.TDO) (Homo sapiens, UniProt P48775). Put plainly: IDO1 and TDO selectivity assay, P1.TDO cells. The data set is classed as cell-based. To be noted: 10 μM, 16 h. An outline of the steps: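 Mouse mastocytoma P815-derived P1.HTR cells, stably electroporated with a human TDO plasmid and selected in puromycin, grown in IMDM with 1 mM glutamine and penicillin/streptomycin, used at ≤10th passage. Cells incubated 16 h with 10 μM test compound; DMSO vehicle as control. Supernatant L-Kyn measured by HPLC-UV (C18 column) against a calibration curve, detection limit 0.05 μM. Triplicate.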

Data set [2] in a line: In vitro metabolic stability in rat liver S9 fraction. The data set is classed as in vitro ADME. As to conditions: rat liver S9 with NADPH, 5 μM substrate, 37 °C. The gist of the method:
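Pooled male Sprague Dawley rat liver S9 (1.5 mg/mL final protein) was used in 50 mM Tris pH 7.4 with 3.3 mM MgCl₂, 1.3 mM β-NADP, 3.3 mM glucose 6-phosphate, 0.4 U/mL G6PDH and 1% acetonitrile. Test compound was 5 µM, shaken 60 min at 37 °C. Controls lacked S9 or cofactors. Reactions were stopped with ice-cold acetonitrile and centrifuged; residual substrate was measured.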

Sequence of IDO1 (P14902 whole entry): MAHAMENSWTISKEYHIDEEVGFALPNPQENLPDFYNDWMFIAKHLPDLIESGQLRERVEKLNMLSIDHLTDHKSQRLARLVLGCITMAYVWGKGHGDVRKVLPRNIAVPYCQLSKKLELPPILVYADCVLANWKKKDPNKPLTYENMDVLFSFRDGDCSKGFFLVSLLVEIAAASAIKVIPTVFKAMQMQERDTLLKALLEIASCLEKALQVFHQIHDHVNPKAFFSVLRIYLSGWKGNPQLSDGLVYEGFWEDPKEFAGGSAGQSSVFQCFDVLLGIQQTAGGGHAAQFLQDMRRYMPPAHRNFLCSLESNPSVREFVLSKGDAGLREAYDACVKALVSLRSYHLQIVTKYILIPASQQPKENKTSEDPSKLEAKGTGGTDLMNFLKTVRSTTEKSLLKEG
Sequence of holo-IDO1 (P14902 whole entry): as above
Sequence of recombinant form of human IDO1 (rhIDO1) (P14902 whole entry): as above
Sequence of TDO (P1.TDO) (P48775 whole entry): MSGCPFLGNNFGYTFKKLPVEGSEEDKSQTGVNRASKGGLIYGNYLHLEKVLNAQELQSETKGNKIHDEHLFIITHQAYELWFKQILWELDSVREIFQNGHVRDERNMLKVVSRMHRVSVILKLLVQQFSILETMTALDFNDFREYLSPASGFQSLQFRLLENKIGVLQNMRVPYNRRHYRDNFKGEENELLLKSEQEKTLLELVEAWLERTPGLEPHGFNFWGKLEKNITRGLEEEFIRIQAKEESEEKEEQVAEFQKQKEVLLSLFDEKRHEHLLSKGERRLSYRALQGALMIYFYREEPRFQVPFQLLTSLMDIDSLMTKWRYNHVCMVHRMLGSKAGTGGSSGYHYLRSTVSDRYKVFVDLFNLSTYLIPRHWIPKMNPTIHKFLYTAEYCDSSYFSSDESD

With “N‐((6‐(Trifluoromethyl)‐[1,2,4]triazolo[4,3‐a]pyridin‐3‐yl)methyl)‐9H‐fluorene‐4‐carboxamide [Compound 10]”, in the data set with A375 cells, the “Cell viability [%] @ 10 μM±SD” value came out at 90±14.8%. Moreover, on IDO1, the “IDO cellular assay inhibition [%] @ 10 μM±SD” value turned out to be 34±1%.
For “2‐Methyl‐3‐((pyridin‐3‐ylmethyl)amino)‐N‐((6‐(trifluoromethyl)‐[1,2,4]triazolo[4,3‐a]pyridin‐3‐yl)methyl)benzamide [Compound 11]”, the “Cell viability [%] @ 10 μM±SD” value in the data set on A375 cells turned out to be 91±12.7%. Moreover, the “IDO cellular assay inhibition [%] @ 10 μM±SD” value on IDO1 is listed as 22±5%.
On to `NS(=O)(=O)NCCNc1nonc1C(=NO)Nc1ccc(F)c(Br)c1` [epacadostat, reference compound], for which, on holo-IDO1, the “levels of free heme after incubation with IDO1” value is “did not increase the levels of free heme”.
Regarding `O=C(NCc1nnc2ccc(C(F)(F)F)cn12)c1cccc2cn[nH]c12` [Compound 2, N‐((6‐(Trifluoromethyl)‐[1,2,4]triazolo[4,3‐a]pyridin‐3‐yl)methyl)‐1H‐indazole‐7‐carboxamide], the viability at 48 h, 10 μM in “MTT cell viability assay” came to 91 ± 9.9%. The “Cell viability [%] @ 10 μM±SD” value in the data set on A375 cells worked out at 87±18.3%. In addition, the “IDO cellular assay inhibition [%] @ 10 μM±SD” value on IDO1 is listed as 42±9%. The half-inhibitory concentration (IC50) against IDO1 (IC50±SD [μM]) was 2.6 µM and 2.8 µM. Further, in data set [1], the inhibition at 10 µM came out at 54.6 ± 3.1%. Moreover, the “levels of free heme after incubation with IDO1” value on holo-IDO1 was “did not increase the levels of free heme”. At TDO (P1.TDO), the “Kyn levels in P1.TDO cells” value was “not able to induce a reduction of Kyn levels in P1.TDO”. Further, in data set [2], the “Residual peak area after RLS9 incubation (60 min)” value is reported as “higher than 99%”.

(Values after PMC9291769 (Chemmedchem, 2021).)
